In assay [1] the target is Histone deacetylase. In words: Inhibition of HDAC in cisplatin resistant human A2780 cells after 18 hrs by fluorescence assay. It is filed as cell-based.
For assay [2], the target named is Histone deacetylase. The experiment in a line: Inhibition of HDAC in human A2780 cells after 18 hrs by fluorescence assay. Type of assay: cell-based.
Assay [3] deals with A2780. In words: Cytotoxicity against human A2780 cells after 72 hrs by MTT assay. The conditions noted are these: A2780, 72 h. Type of assay: functional, cell-based. For orientation: Tetrazolium assays rely on reduction of a dye to a coloured formazan, in cell work by metabolically active cells.
The subject of assay [4] is A2780 CisR (Homo sapiens). The experiment in a line: cells. Conditions: 72 h.
The subject of assay [5] is A2780. In words: Cytotoxicity against cisplatin resistant human A2780 cells up to 100 uM after 72 hrs by MTT assay. It is filed as functional, cell-based. The method, boiled down: (§1)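 A2780 or its cisplatin-resistant subclone A2780CisR, seeded 5000 cells/well, grown in RPMI 1640 with 10% FCS at 37 °C, 5% CO2. Compound exposure began 24 h after seeding and lasted 72 h. MTT (5 mg/mL in PBS) was added, formazan dissolved in DMSO, absorbance read at 544 and 690 nm. IC50 from four-parameter logistic fit, ≥3 experiments in triplicate.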

Assay [6] relates to A2780. The experiment in a line: Cytotoxicity against human A2780 cells up to 100 uM after 72 hrs by MTT assay. Type of assay: functional, cell-based. The gist of the method:
as §1

Active and inactive are the calls of the source. No cut-off for these calls is given here. Where only a bound is given, the exact number is not on record here.

Consider `CC(C)c1ccc(NC(=O)NOCCCCCC(=O)NO)cc1`, for which the IC50 (commonly the concentration at which inhibition is half-maximal) at Histone deacetylase [1] was determined as 2.05 µM; at Histone deacetylase [2], 2.86 µM; in the assay on A2780 [3], 27.1 µM; in assay [4], 58.8 µM.
For the compound `Cc1ccc(NC(=O)NOCCCCCC(=O)NO)cc1`, the IC50 at Histone deacetylase [1] was 1.43 µM; against Histone deacetylase [2], 1.45 µM; with A2780 [3] it was 8.05 µM; in assay [4], 10.2 µM.
The corresponding values for `Cc1cc(C)cc(NC(=O)NOCCCCCC(=O)NO)c1` are 4.64 µM, 5.27 µM, 2.43 µM and 5.11 µM.
The corresponding values for `O=C(O)CCCCCONC(=O)Nc1ccc(F)cc1` are greater than 100 µM, greater than 100 µM, 67.8 µM and 73.1 µM.
The corresponding values for `Cc1ccccc1NC(=O)NOCCCCCC(=O)NO` are 8.86 µM, 11.7 µM, 23 µM and 30.1 µM.
Turning to `Nc1ccccc1NC(=O)CCCCCONC(=O)Nc1ccccc1`, the IC50 was determined as 43.9 µM on Histone deacetylase [1], 34 µM at Histone deacetylase [2], 62.5 µM with A2780 [3] and 86.9 µM in assay [4].
The like results for `CC(C)(C)c1ccc(NC(=O)NOCCCCCC(=O)NO)cc1` were, in that order, 1.32 µM, 1.41 µM, 6.34 µM and 8.8 µM.
Consider `Cc1ccc(NC(=O)NOCCCCCC(=O)O)cc1`, for which the result with A2780 [5] and in the assay on A2780 [6] was inactive. The half-maximal inhibitory concentration (IC50) (in the assay on A2780 [3]; in assay [4]) was greater than 100 µM each time.
As for `O=C(CCCCCONC(=O)Nc1ccccc1)Nc1ccccc1O`, the IC50 came out at 43.9 µM against Histone deacetylase [1], 34 µM against Histone deacetylase [2], 35 µM with A2780 [3] and 84.6 µM in assay [4].
The corresponding values for `O=C(CCCCCONC(=O)NNc1ccccc1)NO` are 4.95 µM, 5.86 µM, 34.9 µM and 42.4 µM.
On to `O=C(CCCCCONC(=O)c1ccc(F)cc1)NO`, for which the IC50 was 2 µM on Histone deacetylase [1], 2.57 µM on Histone deacetylase [2], 16.4 µM in the assay with A2780 [3] and 60.3 µM in assay [4].
For `COc1ccc(NC(=O)NOCCCCCC(=O)O)cc1`, the outcome in the assay on A2780 [5] and with A2780 [6] was inactive. For the same compound, the IC50 (in the assay on A2780 [3]; in assay [4]) was greater than 100 µM each time.
For the compound `COc1ccc(NC(=O)NOCCCCCC(=O)NO)cc1`, the IC50 amounted to 5.73 µM at Histone deacetylase [1], 6.64 µM against Histone deacetylase [2], 10.3 µM with A2780 [3] and 18.2 µM in assay [4].
The like results for `Cc1ccc(C(=O)NOCCCCCC(=O)NO)cc1` were, in that order, 3.46 µM, 4.21 µM, 4.09 µM and 5 µM.
With `O=C(O)CCCCCONC(=O)Nc1cccc2ccccc12`, the result with A2780 [5] and in the assay on A2780 [6] was inactive. Further, the IC50 (in the assay on A2780 [3]; in assay [4]) was greater than 100 µM in each case.
`O=C(CCCCCONC(=O)Nc1cccc2ccccc12)NO`: the IC50 at Histone deacetylase [1] came out at 0.9 µM; at Histone deacetylase [2], 1.06 µM; with A2780 [3] it was 7.63 µM; in assay [4] it was 7.87 µM.
With `O=C(O)CCCCCONC(=O)Nc1ccccc1`, the IC50 on Histone deacetylase [1] was greater than 100 µM; on Histone deacetylase [2], greater than 100 µM; with A2780 [3] it was 23.5 µM; in assay [4], 72.5 µM.
For `O=C(CCCCCONC(=O)Nc1ccc(F)cc1)NO`, the IC50 came out at 1.66 µM on Histone deacetylase [1], 2.04 µM on Histone deacetylase [2], 9.05 µM in the assay on A2780 [3] and 9.34 µM in assay [4].
With `CN(O)C(=O)CCCCCONC(=O)Nc1ccccc1`, the IC50 is greater than 100 µM on Histone deacetylase [1], greater than 100 µM at Histone deacetylase [2], 87.9 µM in the assay on A2780 [3] and greater than 100 µM in assay [4].
Consider `Cc1cccc(NC(=O)NOCCCCCC(=O)NO)c1`, for which the IC50 turned out to be 5.38 µM at Histone deacetylase [1], 7.63 µM against Histone deacetylase [2], 8.33 µM in the assay on A2780 [3] and 8.12 µM in assay [4].
The corresponding values for `O=C(CCCCCONC(=O)c1ccc(C(F)(F)F)cc1)NO` are 1.95 µM, 2.09 µM, 9.53 µM and 30.8 µM.
The corresponding values for `O=C(CCCCCONC(=O)c1ccccc1)NO` are 1.26 µM, 1.58 µM, 8.33 µM and 5.72 µM.
On to `Cc1ccccc1C(=O)NOCCCCCC(=O)NO`, for which the IC50 stood at 15.4 µM at Histone deacetylase [1], 17.1 µM on Histone deacetylase [2], 25.6 µM in the assay on A2780 [3] and 33.8 µM in assay [4].
`O=C(CCCCCONC(=O)Nc1cnc2ccccc2c1)NO`: the IC50 came out at 0.85 µM on Histone deacetylase [1], 1.07 µM against Histone deacetylase [2], 10.8 µM in the assay with A2780 [3] and 11.6 µM in assay [4].
The corresponding values for `CC(C)c1ccc(C(=O)NOCCCCCC(=O)NO)cc1` are 0.5 µM, 0.6 µM, 4.13 µM and 4.96 µM.
For the compound `CC(/C=C/C(=O)NO)=C\[C@@H](C)C(=O)c1ccc(N(C)C)cc1` [TRICHOSTATIN], the concentration for half-maximal inhibition (IC50) in the assay with A2780 [3] is 0.29 µM; in assay [4], 0.22 µM.
On to `O=C(CCCCCONC(=O)Nc1ccccc1)NO`, for which the IC50 on Histone deacetylase [1] is 1.71 µM; against Histone deacetylase [2], 1.7 µM; in the assay with A2780 [3], 8.47 µM; in assay [4], 5.47 µM.
As for `O=C(CCCCONC(=O)Nc1ccccc1)NO`, the IC50 is 16.6 µM against Histone deacetylase [1], 15.2 µM on Histone deacetylase [2], 62.6 µM in the assay on A2780 [3] and 35.2 µM in assay [4].

The values are drawn from ChEMBL document CHEMBL2311425, “Histone deacetylase (HDAC) inhibitors with a novel connecting unit linker region reveal a selectivity profile for HDAC4 and HDAC5 with improved activity against chemoresistant cancer cells” (J Med Chem, 2013).
